Measurements reported in article PMC3787694 (Biochimica et biophysica acta, 2010).
Where a name gives a salt, the structure may show the parent alone. Read-outs that look alike come from different tables or passages of the source.

Key:
[1] = biological target: human fetal muscle AChR (α1β1γδ) in TE671 cells (Homo sapiens, UniProt P02708+P07510+P11230+Q07001); type: cell-based
Torpedo AChR [2] = biological target: T1, Torpedo AChR (Tetronarce californica, UniProt P02710+P02712+P02714+P02718); assay: Equilibrium binding of [3H]18-MC to Torpedo AChR native membranes
Procedure, shortened: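 [3H]18-MC plus unlabelled ligand was added at 0.07–1.2 μM for 2 h at RT, then filtered. Nonspecific binding was measured with 100 μM unlabelled ligand. Kd was taken from the Rosenthal-Scatchard slope and sites/AChR from its x-intercept.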

[3] = biological target: Torpedo AChR ion channel ([3H]ibogaine site) (Tetronarce californica, UniProt P02710+P02712+P02714+P02718); assay: [3H]ibogaine competition binding to Torpedo AChRs
[4] = biological target: T2, Torpedo AChR (immobilized) (Tetronarce californica, UniProt P02710+P02712+P02714+P02718); assay: Binding kinetics by non-linear chromatography on CMAC-Torpedo AChR column; details: for Kd: Ka; for koff: 20 °C; for ΔG^20: Eq. (4); for kon: kon=koff·Ka
[5] = biological target: T2, Torpedo AChR (immobilized); assay: Thermodynamic parameters by non-linear chromatography; type: binding; details: for Ea (drug dissociation): Arrhenius plot; for ΔG^20: Eq. (8), 293K; for ΔH^+: Eq. (10); for ΔH°: van't Hoff 10-25 °C
Torpedo AChR [6] = biological target: T1, Torpedo AChR; assay: biochemical; type: binding; details: for apparent nH: [3H]cytisine binding enhancement; for fractional occupancy (θ): calculated with Eq. (2)
α4β2 AChR = details: read-out: inhibitory potency; cited from earlier work
[7] = biological target: Torpedo AChR ion channel ([3H]TCP site) (Tetronarce californica, UniProt P02710+P02712+P02714+P02718); assay: [3H]TCP competition binding to Torpedo AChRs in different conformational states; details: for Ki / nH / ΔG: [3H]TCP; for ΔG: 298K
α3β4 AChR = details: cited from earlier work
[8] = biological target: Torpedo AChR ion channel ([3H]18-MC site) (Tetronarce californica, UniProt P02710+P02712+P02714+P02718); type: binding; details: for Ki / nH / ΔG: [3H]18-MC; for ΔG: 298K
Torpedo AChR [9] = details: cited from earlier work
AChR = details: cited from earlier work
Torpedo AChR [10] = details: cited from earlier work; remark: listed apart in the source
[11] = epibatidine treated column (desensitized state)
[12] = α-BTx treated column (resting state)
[13] = 5 min pre-incubation IC50 comparison

T2 sequence (P02718 22-522): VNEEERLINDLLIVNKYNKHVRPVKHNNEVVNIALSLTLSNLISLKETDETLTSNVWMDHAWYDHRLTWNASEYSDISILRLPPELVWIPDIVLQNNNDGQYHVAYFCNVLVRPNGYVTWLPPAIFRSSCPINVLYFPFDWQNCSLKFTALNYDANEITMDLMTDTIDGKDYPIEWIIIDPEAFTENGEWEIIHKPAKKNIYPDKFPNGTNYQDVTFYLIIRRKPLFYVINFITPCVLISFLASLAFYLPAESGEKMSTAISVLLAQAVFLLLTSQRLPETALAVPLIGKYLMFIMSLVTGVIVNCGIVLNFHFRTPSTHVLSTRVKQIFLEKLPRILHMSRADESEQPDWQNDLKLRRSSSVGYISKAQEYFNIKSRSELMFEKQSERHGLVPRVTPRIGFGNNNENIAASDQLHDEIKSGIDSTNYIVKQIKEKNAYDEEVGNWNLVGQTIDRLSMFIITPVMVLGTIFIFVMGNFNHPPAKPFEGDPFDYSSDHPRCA
T2 sequence (P02712 25-493): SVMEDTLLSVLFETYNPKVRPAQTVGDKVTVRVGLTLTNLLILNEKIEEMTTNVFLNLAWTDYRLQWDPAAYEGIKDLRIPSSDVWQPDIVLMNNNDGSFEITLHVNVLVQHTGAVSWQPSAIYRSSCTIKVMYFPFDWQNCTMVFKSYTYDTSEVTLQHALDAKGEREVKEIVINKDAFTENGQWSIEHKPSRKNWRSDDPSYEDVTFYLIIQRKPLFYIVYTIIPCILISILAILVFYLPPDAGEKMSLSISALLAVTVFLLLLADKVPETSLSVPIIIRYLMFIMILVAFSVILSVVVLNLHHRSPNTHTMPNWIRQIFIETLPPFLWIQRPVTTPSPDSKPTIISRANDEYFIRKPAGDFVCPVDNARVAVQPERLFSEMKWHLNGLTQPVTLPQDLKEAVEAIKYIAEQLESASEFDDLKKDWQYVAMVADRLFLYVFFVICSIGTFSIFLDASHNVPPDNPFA
T2 sequence (P02714 18-506): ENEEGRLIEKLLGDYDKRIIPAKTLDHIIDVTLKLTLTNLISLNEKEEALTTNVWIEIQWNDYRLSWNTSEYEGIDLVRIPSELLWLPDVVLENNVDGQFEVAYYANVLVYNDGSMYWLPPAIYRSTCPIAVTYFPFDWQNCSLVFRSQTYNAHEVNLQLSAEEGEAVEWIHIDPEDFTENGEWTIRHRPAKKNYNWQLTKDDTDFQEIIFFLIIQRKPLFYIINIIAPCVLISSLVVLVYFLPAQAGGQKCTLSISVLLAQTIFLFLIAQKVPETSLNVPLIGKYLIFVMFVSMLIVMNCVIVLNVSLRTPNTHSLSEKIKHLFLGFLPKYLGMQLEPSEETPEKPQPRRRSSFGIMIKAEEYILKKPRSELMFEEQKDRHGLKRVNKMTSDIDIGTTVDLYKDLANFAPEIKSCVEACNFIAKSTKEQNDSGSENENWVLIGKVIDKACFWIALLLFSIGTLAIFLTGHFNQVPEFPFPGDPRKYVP
T2 sequence (P02710 25-461): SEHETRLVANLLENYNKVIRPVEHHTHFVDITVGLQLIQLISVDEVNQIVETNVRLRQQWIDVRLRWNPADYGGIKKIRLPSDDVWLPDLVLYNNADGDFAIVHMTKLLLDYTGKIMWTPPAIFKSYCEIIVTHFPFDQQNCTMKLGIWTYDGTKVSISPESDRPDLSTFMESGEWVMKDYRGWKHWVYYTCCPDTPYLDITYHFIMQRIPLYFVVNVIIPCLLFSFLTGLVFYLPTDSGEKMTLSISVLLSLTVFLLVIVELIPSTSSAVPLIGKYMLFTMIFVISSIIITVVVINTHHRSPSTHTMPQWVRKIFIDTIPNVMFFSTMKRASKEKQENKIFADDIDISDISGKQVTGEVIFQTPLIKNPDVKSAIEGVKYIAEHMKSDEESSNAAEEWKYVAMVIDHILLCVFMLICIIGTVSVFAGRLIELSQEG
human fetal muscle AChR (α1β1γδ) in TE671 cells, sequence (P02708 21-457): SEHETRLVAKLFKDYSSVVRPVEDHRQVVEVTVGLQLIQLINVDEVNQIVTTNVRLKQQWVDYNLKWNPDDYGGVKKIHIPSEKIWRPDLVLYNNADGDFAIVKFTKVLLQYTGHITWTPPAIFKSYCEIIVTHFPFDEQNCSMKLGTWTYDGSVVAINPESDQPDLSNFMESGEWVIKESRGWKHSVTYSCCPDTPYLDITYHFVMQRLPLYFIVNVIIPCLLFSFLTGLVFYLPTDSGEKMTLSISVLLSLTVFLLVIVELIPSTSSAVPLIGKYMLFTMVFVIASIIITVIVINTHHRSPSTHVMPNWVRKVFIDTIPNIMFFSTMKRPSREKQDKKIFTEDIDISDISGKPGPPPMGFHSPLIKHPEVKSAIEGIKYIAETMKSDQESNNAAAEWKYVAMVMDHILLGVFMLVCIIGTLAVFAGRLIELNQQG
human fetal muscle AChR (α1β1γδ) in TE671 cells, sequence (Q07001 22-517): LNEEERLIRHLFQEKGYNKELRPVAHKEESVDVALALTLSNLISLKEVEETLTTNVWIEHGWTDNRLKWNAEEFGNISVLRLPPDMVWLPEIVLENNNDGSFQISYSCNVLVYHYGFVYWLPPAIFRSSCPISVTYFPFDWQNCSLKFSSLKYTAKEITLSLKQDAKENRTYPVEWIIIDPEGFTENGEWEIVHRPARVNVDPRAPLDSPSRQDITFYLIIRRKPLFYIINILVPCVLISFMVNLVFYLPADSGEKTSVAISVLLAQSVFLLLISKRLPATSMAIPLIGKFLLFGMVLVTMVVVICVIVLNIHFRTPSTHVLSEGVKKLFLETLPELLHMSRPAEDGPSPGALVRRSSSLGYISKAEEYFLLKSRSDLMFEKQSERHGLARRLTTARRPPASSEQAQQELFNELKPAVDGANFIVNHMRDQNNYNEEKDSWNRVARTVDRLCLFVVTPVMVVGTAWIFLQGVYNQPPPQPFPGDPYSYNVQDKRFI
human fetal muscle AChR (α1β1γδ) in TE671 cells, sequence (P11230 24-501): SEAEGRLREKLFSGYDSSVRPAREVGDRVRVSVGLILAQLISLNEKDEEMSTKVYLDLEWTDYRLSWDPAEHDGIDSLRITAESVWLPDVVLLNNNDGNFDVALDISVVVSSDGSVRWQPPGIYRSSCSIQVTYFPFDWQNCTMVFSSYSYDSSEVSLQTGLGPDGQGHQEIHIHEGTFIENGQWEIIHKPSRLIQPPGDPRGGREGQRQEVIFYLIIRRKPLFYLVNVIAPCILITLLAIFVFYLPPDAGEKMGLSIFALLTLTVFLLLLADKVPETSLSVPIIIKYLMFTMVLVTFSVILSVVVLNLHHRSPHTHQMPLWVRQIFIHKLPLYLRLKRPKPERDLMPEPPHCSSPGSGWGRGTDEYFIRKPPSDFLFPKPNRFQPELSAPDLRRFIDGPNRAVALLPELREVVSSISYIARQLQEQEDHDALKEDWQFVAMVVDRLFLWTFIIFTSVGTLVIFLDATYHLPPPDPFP
human fetal muscle AChR (α1β1γδ) in TE671 cells, sequence (P07510 23-517): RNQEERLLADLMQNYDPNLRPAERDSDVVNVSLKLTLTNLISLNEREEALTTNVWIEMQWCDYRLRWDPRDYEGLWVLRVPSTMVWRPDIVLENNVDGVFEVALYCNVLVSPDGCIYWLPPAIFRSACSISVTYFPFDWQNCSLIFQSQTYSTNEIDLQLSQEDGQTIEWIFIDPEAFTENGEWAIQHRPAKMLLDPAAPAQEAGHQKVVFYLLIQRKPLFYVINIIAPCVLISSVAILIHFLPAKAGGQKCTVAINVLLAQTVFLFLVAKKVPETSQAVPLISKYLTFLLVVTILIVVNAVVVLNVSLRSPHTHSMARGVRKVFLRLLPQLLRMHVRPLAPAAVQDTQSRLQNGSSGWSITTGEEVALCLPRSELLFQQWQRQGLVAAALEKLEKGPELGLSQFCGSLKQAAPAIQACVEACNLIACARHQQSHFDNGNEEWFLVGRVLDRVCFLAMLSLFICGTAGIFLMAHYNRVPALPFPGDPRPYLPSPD
Torpedo AChR ion channel ([3H]TCP site), sequence (P02710 25-461): as the sequence (P02710 25-461) above
Torpedo AChR ion channel ([3H]TCP site), sequence (P02712 25-493): as the sequence (P02712 25-493) above
Torpedo AChR ion channel ([3H]TCP site), sequence (P02714 18-506): as the sequence (P02714 18-506) above
Torpedo AChR ion channel ([3H]TCP site), sequence (P02718 22-522): as the sequence (P02718 22-522) above
Torpedo AChR ion channel ([3H]18-MC site), sequence (P02710 25-461): as the sequence (P02710 25-461) above
Torpedo AChR ion channel ([3H]18-MC site), sequence (P02712 25-493): as the sequence (P02712 25-493) above
Torpedo AChR ion channel ([3H]18-MC site), sequence (P02714 18-506): as the sequence (P02714 18-506) above
Torpedo AChR ion channel ([3H]18-MC site), sequence (P02718 22-522): as the sequence (P02718 22-522) above
Torpedo AChR ion channel ([3H]ibogaine site), sequence (P02710 25-461): as the sequence (P02710 25-461) above
Torpedo AChR ion channel ([3H]ibogaine site), sequence (P02712 25-493): as the sequence (P02712 25-493) above
Torpedo AChR ion channel ([3H]ibogaine site), sequence (P02714 18-506): as the sequence (P02714 18-506) above
Torpedo AChR ion channel ([3H]ibogaine site), sequence (P02718 22-522): as the sequence (P02718 22-522) above
T1 sequence (P02710 25-461): as the sequence (P02710 25-461) above
T1 sequence (P02712 25-493): as the sequence (P02712 25-493) above
T1 sequence (P02714 18-506): as the sequence (P02714 18-506) above
T1 sequence (P02718 22-522): as the sequence (P02718 22-522) above

Compound: Clc1ccc(C2CC3CCC2N3)cn1 (racemic) [(±)-epibatidine, reference compound]
- nH of activation ([1]; agonist activation): 1.23 ±0.06

Compound: COCC[C@H]1CC2CN3CCc4c([nH]c5ccccc45)[C@](C(=O)OC)(C2)[C@H]13 [18-MC, 18-methoxycoronaridine]
- Kd (Torpedo AChR [2]): 230 ± 40 nM
- Ki [3]: 610 ± 80 nM
- nH ([3]; [3H]ibogaine, desensitized/CCh-bound state): 1.02 ±0.13
- ΔG ([3]; [3H]ibogaine, desensitized/CCh-bound state, 298K): -8.48 ± 0.072 kcal/mol
- inhibition of the specific binding of [3H]ibogaine ([3]; both conformational states (so in the source)): ~100%
- Kd [4, 11]: 337 nM
- Kd [4, 12]: 885 nM
- koff [4, 11]: 0.077 ± 0.001 s⁻¹
- ΔG^20 [4, 11]: -8.68 ± 0.024 kcal/mol
- kon [4, 11]: 228000 ± 3000 M⁻¹ s⁻¹
- koff [4, 12]: 0.109 ± 0.005 s⁻¹
- ΔG^20 [4, 12]: -8.1 ± 0.024 kcal/mol
- kon [4, 12]: 123000 ± 2000 M⁻¹ s⁻¹
- enthalpic contribution relative to the entropic contribution ([5]; desensitized AChR): more than 2 fold
- −TΔS° [5, 11]: -2.68 ± 0.287 kcal/mol
- Ea (drug dissociation) [5, 11]: 5.35 ± 0.359 kcal/mol
- ΔG^20 [5, 11]: -8.68 ± 0.335 kcal/mol
- ΔH^+ [5, 11]: 4.78 ± 0.359 kcal/mol
- ΔH° [5, 11]: -5.98 ± 0.263 kcal/mol
- −TΔS° [5, 12]: -3.7 ± 0.263 kcal/mol
- Ea (drug dissociation) [5, 12]: 3.92 ± 0.17 kcal/mol
- ΔG^20 [5, 12]: -8.13 ± 0.335 kcal/mol
- ΔH^+ [5, 12]: 3.32 ± 0.17 kcal/mol
- ΔH° [5, 12]: -4.42 ± 0.263 kcal/mol
- EC50 (Torpedo AChR [6]): 300 ± 100 nM
- fold more potent than ibogaine to induce AChR desensitization (Torpedo AChR [6]): ~90 fold
- apparent nH (Torpedo AChR [6]): 0.81±0.20
- IC50 (α4β2 AChR): > 20000 nM
- Ki ([7]; desensitized/CCh-bound state): 170 ± 10 nM
- Ki ([7]; resting/α-BTx-bound state): 1400 ± 100 nM
- fold higher affinity in the desensitized AChR than in the resting AChR ([7]; [3H]TCP binding site): ~8 fold
- nH ([7]; desensitized/CCh-bound state): 1.11 ±0.07
- ΔG ([7]; desensitized/CCh-bound state): -9.23 ± 0.024 kcal/mol
- nH ([7]; resting/α-BTx-bound state): 0.89 ± 0.06
- ΔG ([7]; resting/α-BTx-bound state): -7.98 ± 0.048 kcal/mol
- inhibition of the specific binding of [3H]TCP ([7]; both conformational states): ~100%
- IC50 (α3β4 AChR): 750 to 900 nM
- Ki ([8]; desensitized/CCh-bound state): 470 ± 30 nM
- Ki ([8]; resting/α-BTx-bound state): 1000 ± 100 nM
- fold higher affinity for the desensitized AChR compared to the resting AChR ([8]; [3H]18-MC competition): ~2 fold
- nH ([8]; desensitized/CCh-bound state): 1.02 ±0.06
- ΔG ([8]; desensitized/CCh-bound state): -8.63 ± 0.048 kcal/mol
- nH ([8]; resting/α-BTx-bound state): 0.70 ± 0.05
- ΔG ([8]; resting/α-BTx-bound state): -8.2 ± 0.072 kcal/mol
- increase of potency by longer pre-incubation periods ([1]; 4 or 24 h vs 5 min pre-incubation): ~2 fold
- fold more potent than PCP [1, 13]: ~4 fold
- fold more potent than ibogaine [1, 13]: ~2 fold
- nH (Hill coefficient) ([1]; pre-incubation 5 min): 1.56 ±0.15
- nH (Hill coefficient) ([1]; pre-incubation 240 min): 1.90 ±0.20
- nH (Hill coefficient) ([1]; pre-incubation 1440 min): 1.61 ±0.13
- manner of inhibition of hα1β1γδ AChR ([1]; pre-treatment with 1, 10 and 100 μM): dose dependent and noncompetitive manner

Compound: c1ccc(C2(N3CCCCC3)CCCCC2)cc1 [PCP, phencyclidine]
- Ki ([8]; desensitized/CCh-bound state): 410 ± 30 nM
- Ki ([8]; resting/α-BTx-bound state): 730 ± 50 nM
- nH ([8]; desensitized/CCh-bound state): 0.76 ± 0.03
- ΔG ([8]; desensitized/CCh-bound state): -8.7 ± 0.024 kcal/mol
- nH ([8]; resting/α-BTx-bound state): 0.88 ± 0.05
- ΔG ([8]; resting/α-BTx-bound state): -8.37 ± 0.048 kcal/mol
- inhibition of the specific binding of [3H]18-MC ([8]; both conformational states): ~100%
- nH (Hill coefficient) ([1]; pre-incubation 5 min): 2.30 ±0.04

Compound: c1csc(C2(N3CCCCC3)CCCCC2)c1 [[^3H]TCP, [Piperidyl-3,4-^3H(N)]-(N-(1-(2 thienyl)cyclohexyl)-3,4-piperidine)]
- Kd (Torpedo AChR [9]; desensitized state): 250 nM
- Kd (Torpedo AChR [9]; resting state): 830 nM

Compound: [3H]c1cc([3H])c(=O)n2c1[C@H]1CNC[C@H](C1)C2 [[^3H]cytisine, [^3H]cytisine hydrochloride, reference compound]
- fractional occupancy (θ) (Torpedo AChR [6]; bound to the desensitized AChR, 7.7 nM): ~0.017%
- fractional occupancy (θ) (Torpedo AChR [6]; bound to the resting AChR, nH = 1, 7.7 nM): ~0.005%

Compound: O=c1cccc2n1C[C@@H]1CNC[C@H]2C1 [cytisine]
- Ki (AChR; desensitized state): 450 nM
- Ki (AChR; resting state): 1600 nM

Compound: [^3H]18-Methoxycoronaridine [[^3H]18-MC]
- stoichiometric ratio (Torpedo AChR [2]; desensitized/CCh-bound state): 0.86 ± 0.13 binding sites/AChR
- Kd (Torpedo AChR [2]; desensitized/CCh-bound state (1 mM CCh), Rosenthal-Scatchard plot): 230 nM

Compound: [^3H]Ibogaine
- Kd (Torpedo AChR [10]): 5400 nM

Compound: ibogaine
- apparent nH (Torpedo AChR [6]): 0.99±0.22
- IC50 (α3β4 AChR): 220 nM
- nH ([8]; desensitized/CCh-bound state): 1.11 ±0.07
- ΔG ([8]; desensitized/CCh-bound state): -6.86 ± 0.048 kcal/mol
- nH ([8]; resting/α-BTx-bound state): 1.04 ±0.08
- ΔG ([8]; resting/α-BTx-bound state): -6.76 ± 0.048 kcal/mol
- nH (Hill coefficient) ([1]; pre-incubation 5 min): 2.00 ±0.29
